Values after ≈ are worked out from the molar mass of the structure shown.
What was measured:
Type in all cases: functional
Candida albicans [1] = experiment: Antimicrobial activity against Candida albicans ATCC 12031 assessed as diameter of zone of inhibition at 2 mg/ml after 24 hrs by agar well diffusion method; details: ATCC 12031, 24 h, read-out: DIZ
Method in brief: (§1)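 Agar well diffusion. Fungi were grown on Sabouraud dextrose agar and bacteria on nutrient agar (peptone, beef extract, NaCl, agar), with the inoculum spread over the medium. Wells were bored and filled with test drug at 2.0 mg/ml in DMSO. Plates sat 1 h at room temperature for diffusion, then 37 °C for 24 h. Inhibition zone diameter (mm, including well) is reported as mean ± SEM.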

Aspergillus fumigatus [2] = experiment: Antimicrobial activity against Aspergillus fumigatus ATCC 1022 assessed as diameter of zone of inhibition at 2 mg/ml after 24 hrs by agar well diffusion method; details: ATCC 1022, 24 h, read-out: DIZ; method in brief: as §1
Aspergillus versicolor [3] = experiment: Antimicrobial activity against Aspergillus versicolor ATCC 10072 assessed as diameter of zone of inhibition at 2 mg/ml after 24 hrs by agar well diffusion method; details: ATCC 10072, 24 h, read-out: DIZ; method in brief: as §1
Aspergillus flavus [4] = experiment: Antimicrobial activity against Aspergillus flavus ATCC 9643 assessed as diameter of zone of inhibition at 2 mg/ml after 24 hrs by agar well diffusion method; details: ATCC 9643, 24 h, read-out: DIZ; method in brief: as §1
Staphylococcus aureus = experiment: Antimicrobial activity against Staphylococcus aureus ATCC 25923 assessed as diameter of zone of inhibition at 2 mg/ml after 24 hrs by agar well diffusion method; details: ATCC 25923, 24 h, read-out: DIZ; method in brief: as §1
Escherichia coli = experiment: Antimicrobial activity against Escherichia coli ATCC 25922 assessed as diameter of zone of inhibition at 2 mg/ml after 24 hrs by agar well diffusion method; details: ATCC 25922, 24 h, read-out: DIZ; method in brief: as §1
Candida albicans [5] = experiment: Antimicrobial activity against Candida albicans ATCC 12031 after 48 hrs by two-fold serial dilution method; details: ATCC 12031, 48 h
Method in brief: (§2)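 Two-fold serial broth dilution of compounds, 100 down to 3.125 (six levels). Each was inoculated with fungal suspension at 10^6 CFU/mL in suitable broth and incubated at 37 °C for 48 h. Growth was judged by turbidity to assign the minimum inhibitory concentration.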

Aspergillus fumigatus [6] = experiment: Antimicrobial activity against Aspergillus fumigatus ATCC 1022 after 48 hrs by two-fold serial dilution method; details: ATCC 1022, 48 h; method in brief: as §2
Aspergillus versicolor [7] = experiment: Antimicrobial activity against Aspergillus versicolor ATCC 10072 after 48 hrs by two-fold serial dilution method; details: ATCC 10072, 48 h; method in brief: as §2
Aspergillus flavus [8] = experiment: Antimicrobial activity against Aspergillus flavus ATCC 9643 after 48 hrs by two-fold serial dilution method; details: ATCC 9643, 48 h; method in brief: as §2

| Structure (SMILES) | MIC (Candida albicans [5]) | MIC (Aspergillus fumigatus [6]) | MIC (Aspergillus versicolor [7]) | MIC (Aspergillus flavus [8]) | zone of inhibition at 2000 µg/mL (Candida albicans [1]) | zone of inhibition at 2000 µg/mL (Aspergillus fumigatus [2]) | zone of inhibition at 2000 µg/mL (Aspergillus versicolor [3]) | zone of inhibition at 2000 µg/mL (Aspergillus flavus [4]) | zone of inhibition at 2000 µg/mL (Staphylococcus aureus) | zone of inhibition at 2000 µg/mL (Escherichia coli) |
| --- | --- | --- | --- | --- | --- | --- | --- | --- | --- | --- |
| COc1ccc(C2CC(c3c(O)cc(C)c(Cl)c3C)=NN2)cc1 (stereo not given) | 50 µg/mL (≈ 151 µM) | 25 µg/mL (≈ 75.6 µM) | 25 µg/mL (≈ 75.6 µM) | 6.25 µg/mL (≈ 18.9 µM) | 18 mm | 18 mm | 13 mm | 12 mm | 11 mm | 8 mm |
| Cc1cc(O)c(C2=NNC(c3ccc(N(C)C)cc3)C2)c(C)c1Cl (stereo not given) | 12.5 µg/mL (≈ 36.4 µM) | 12.5 µg/mL (≈ 36.4 µM) | 12.5 µg/mL (≈ 36.4 µM) | 6.25 µg/mL (≈ 18.2 µM) | 18 mm | 18 mm | 13 mm | 13 mm | 12 mm | 8 mm |
| Cc1cc(O)c(C2=NOC(c3ccccc3)C2)c(C)c1Cl (stereo not given) | 25 µg/mL (≈ 82.8 µM) | 12.5 µg/mL (≈ 41.4 µM) | 25 µg/mL (≈ 82.8 µM) | 6.25 µg/mL (≈ 20.7 µM) | 22 mm | 21 mm | 17 mm | 15 mm | 11 mm | 8 mm |
| COc1ccc(C2CC(c3c(O)cc(C)c(Cl)c3C)=NO2)cc1 (stereo not given) | 12.5 µg/mL (≈ 37.7 µM) | 25 µg/mL (≈ 75.3 µM) | 25 µg/mL (≈ 75.3 µM) | 6.25 µg/mL (≈ 18.8 µM) | 22 mm | 16 mm | 15 mm | 16 mm | 11 mm | 8 mm |

More lines, main results first:

| MIC (Candida albicans [5]) | MIC (Aspergillus fumigatus [6]) | MIC (Aspergillus versicolor [7]) | MIC (Aspergillus flavus [8]) | Structure (SMILES) | zone of inhibition at 2000 µg/mL (Candida albicans [1]) | zone of inhibition at 2000 µg/mL (Aspergillus fumigatus [2]) | zone of inhibition at 2000 µg/mL (Aspergillus versicolor [3]) | zone of inhibition at 2000 µg/mL (Aspergillus flavus [4]) | zone of inhibition at 2000 µg/mL (Staphylococcus aureus) | zone of inhibition at 2000 µg/mL (Escherichia coli) |
| --- | --- | --- | --- | --- | --- | --- | --- | --- | --- | --- |
| 12.5 µg/mL (≈ 39.5 µM) | 12.5 µg/mL (≈ 39.5 µM) | 6.25 µg/mL (≈ 19.7 µM) | 3.12 µg/mL (≈ 9.86 µM) | Cc1cc(O)c(C2=NNC(c3cccc(O)c3)C2)c(C)c1Cl (stereo not given) | 23 mm | 20 mm | 21 mm | 21 mm | 11 mm | 9 mm |
| 12.5 µg/mL (≈ 34.6 µM) | 12.5 µg/mL (≈ 34.6 µM) | 12.5 µg/mL (≈ 34.6 µM) | 25 µg/mL (≈ 69.3 µM) | COc1ccc(C2CC(c3c(O)cc(C)c(Cl)c3C)=NN2)cc1OC (stereo not given) | 20 mm | 21 mm | 16 mm | 17 mm | 11 mm | 8 mm |
| 12.5 µg/mL (≈ 32 µM) | 12.5 µg/mL (≈ 32 µM) | 12.5 µg/mL (≈ 32 µM) | 12.5 µg/mL (≈ 32 µM) | COc1cc(C2CC(c3c(O)cc(C)c(Cl)c3C)=NN2)cc(OC)c1OC (stereo not given) | 20 mm | 21 mm | 16 mm | 15 mm | 10 mm | 9 mm |

Reference: ChEMBL document CHEMBL3414431, “Synthesis, biological evaluation and molecular docking of some substituted pyrazolines and isoxazolines as potential antimicrobial agents” (2015)
